# Data from the EternaBench riboswitch data.
# Tested on: MS2 coat protein
# Experiment: apparent Kd, MS2 coat protein; higher = weaker binding; RNA-MaP array; FMN 200 µM where present
# How it was run: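 Designs were transcribed by stalled E. coli RNA polymerase on Illumina sequencing-chip clusters. They were titrated with SNAP-549-labelled MS2 coat protein from 0.7 or 1.5 nM, doubling to 3 µM, without and then with constant ligand. Buffer: 100 mM Tris-HCl pH 7.5, 80 mM KCl, 4 mM MgCl2, BSA, DTT, yeast tRNA, Tween-20. Green signal was normalised to red-channel RNA signal and control-cluster median Fmax. Apparent Kd is the median of filtered per-cluster binding-curve fits.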
# [1] = designed as: ON switch for flavin mononucleotide, no ligand
# [2] = ligand present: flavin mononucleotide, designed as: ON switch for flavin mononucleotide
# [3] = designed as: OFF switch for flavin mononucleotide, no ligand
# [4] = ligand present: flavin mononucleotide, designed as: OFF switch for flavin mononucleotide
Sequence,apparent Kd [1] [nM],apparent Kd [2] [nM],apparent Kd [3] [nM],apparent Kd [4] [nM]
CGCUACUACCAGAAGGACAUGAGGAUCACCCAUGUAGGAUAUGGGUUACACGUUCCUGUGUUAAGUUACUACGCUACGUAUGCG,419,20.2,,
UUGAAUCGAAACAUGAGGAUCACCCAUGUGUCGUAGGUAGCAUAGGAUAUGUACAUACUGUUGGGAUAGAAGGAUGAUGAUGCU,8.62,7.47,,
GAGUAGUUGGGAGGAUAUCGAUUGUUAUAGAAUCGAGAAGGUUCUAACAUGAGGAUCACCCAUGUAGGACUAUUCCUGUGUAUC,71.8,65.4,,
UGGUGAAAUGUAGGAUAUGGAAAUAAAUUUUAACCAGAAGGACAUGAGGAUCACCCAUGUGAUAGAGAAUUAAUAAUAUCUCCU,,,18.6,29.9
UCGGCGCGAGGAUAUGCGGUUCCUUCUUCGGGCCGGAGCGUACAUGAGGAUCACCCAUGUAGAAGGCGCGCCGC,,,13.6,15.3
CUUAUGUGAGGAUAUGGUGUUGGCCACAGGAAAAAGAUCCUCCAGAAGGCACAUGAGGAUCACCCAUGUAGUGA,,,39.7,147
ACAUGAGGAUCACCCAUGUUCACAUAGGAUAUUGAUUAUAUUGGUUAUAGAAUAGUUAUAAUGCUCAAGAAGGAUGCCAGUUGU,11,8.94,,
CUACCUUAUGAGAAGGCGGUCAUGAAACAUGAUCGAGGAUAUCAUGUAAACAUGAGGAUCACCCAUGUAUGGGUAUUAUGGUAC,170,33,,
UUUUAACAUGAGGAUCACCCAUGUGAGGAUAUCGAAAUUUAUAUUAAUAUUAAUUAAUCGAGAAGGCACAUUUU,,,106,113
GAGGAGCAAGGAUAUACGAGGAUAUGGAAGGUUGGAGAGUGACAUGAGGAUCACCCAUGUAGAAGGUGCGAGGG,,,53.7,49.2
GGUACACAUGAGGAUCACCCAUGUCGUAUGACAUGAGGAUAUGUACAGACUUCGGUCUGUACAGAAGGCAUGUGUC,28.1,445,,
ACAGAGGCUGACAUGAGGAUCACCCAUGUUAGAUUGUUAUGUCAGGAUAUUAUCUGGCAACCAGAUGAGAAGGGACCCUCUGUU,21.5,7.68,,
UAUAUAAUUAAGAGCUGGUCCAAAACAUGAGGAUCACCCAUGUAGGAUAUCAGCACGAUAAGUGCUGAGAAGGACAUCCAGCUC,,,18.5,16.4
UGUUGUUGAUAGGAUAUACUUGUAGGAGUUGUAGUAGAAGGAUCUACAUGAGGAUCACCCAUGUAGGAGUGAGU,,,17.5,17.2
GUGCGGGUGCCACAGGAUAUACGUGGAUCGACAUGAGGAUCACCCAUGUAUAUCCUAAUAAUUGCGUAGAAGGGUGGUCAGCCGU,845,149,,
AACACAACAUGAAACAUGAGGAUCACCCAUGUUGUUUGUAAUCAGGAUAUGAUUUUAAUAAUGAAUUAGAAGGGAUAUGGAUUU,28.9,36.9,,
UAUAUUUAUGUAGGAUAUGGUAUAUAAAAUAUACCAGAAGGACAUGAGGAUCACCCAUGUAUGAAAUUCCAUAAUAAGCGUGUA,,,12.2,13.8
CCUCUACAUGAGGAUCACCCAUGUGAGGAUAUCAAAGCCAGAGCGGAUCUCUGGUCCAUGAGAAGGUGCAUGGU,,,20.4,89.6
GUCAGCUCGUGAGGAUAUACAACACUCCUUCGGCAGUGUAUUAAGAUCACAUGAGGAUCACCCAUGUAGAAGGCACGAGCUGAU,,,14.8,201
GGAGCAGGGUCAGGAUAUGUAGGUAGACGGCAAAUAGAAGGGACAUGAGGAUCACCCAUGUAACAUUAAAAUGAAGCAAGGGAG,,,66.4,71.5
GUGGUGCAUAUACGUGGAUGUACAUGAGGAUCACCCAUGUAAGAGGAUAUGCGGAUACUAGCUCAGCAGAAGGCUUACAAAUGA,,,30.3,240
UACGAGUCAGGAUAUUGGGCAAUAGCAUUACGGAACGAUCACAAGAAGGGACAUGAGGAUCACCCAUGUUAUAU,,,23.8,21.7
GCGUACAUAUCAGGAUAUCAUAUUAUUGUUUAACUCAGUGUAUACAUGAGGAUCACCCAUGUUCUUGAGAAGGGAUAUGUACGC,,,8.15,8.79
CAGCAAAAGUAGAAGGCAGUACUGAUUCAGUACUGAGGAUAUACAUGAGGAUCACCCAUGUAAUAUAGCUGAAUAAUAUAUUAU,,,6.17,7.56

Sequence,apparent Kd [1] [nM],apparent Kd [2] [nM],apparent Kd [3] [nM],apparent Kd [4] [nM]
AAAUCCUACGAAGGAUAUACAAACAUGAGGAUCACCCAUGUGUCUUUCGUGUAACUGGAAUUCGGGUAGAAGGUCGUAGACAUA,,,17,22.6
GGACGACACAUCUACAUGAGGAUCACCCAUGUCAAAAGACAUGAGGAUAUGCUACCUAAUUGGUAGCAGAAGGCAUGGUCGUCC,1370,67.2,,
UUACUAUUGGAGAAGGGUCGAUAAUAUAUAAUGGCAGGAUAUCCAACAUGAGGAUCACCCAUGUUUCACCCAUAUGAGGAUCAC,,,54.2,24.1
UGUUGUAUUACAGGAUAUCUAUUAGUUUUGUUUAGAGAAGGGUAUUCACAUGAGGAUCACCCAUGUAUAUACGAGGAAGUUGUG,59,65.2,,
UAAAAGACUAGCAUGGUAACCUUCACAUGAGGAUCACCCAUGUAGGAUAUGAGCAGAAAAUCUGCUCAGAAGGACAUGCUAGUC,,,3.31,3.67
AAACACAAACAUGAGGAUCACCCAUGUUAUGAAAAUAUUGGGAGAAGGGCGAUUGCAAAGCAAUCGCAGGAUAUUCGUAUUGUG,34.4,12.2,,
AAACCGUGUGGAGGAUAUGCAGUUGAGGUAAGGCGGCAGCUCUAUACGACAGCAGAAGGCCACAUGAGGAUCACCCAUGUAGGU,,,122,53.2
UCUACGCGAAUCCAGAUGGAUAGCACAUGAGGAUCACCCAUGUAGGAUAUGCUACACAAAGUGUAGCAGAAGGACAAGCGUAGA,,,28.3,32.3
AAGCAUUGGCUUCUCAUCUACAUGAGGAUCACCCAUGUCGGGAGAAGGAGGCUUUGACGACUAGCCUAGGAUAUCCUAACGUGC,,,5.65,6.15
CACGGUGAUGUAGGAUAUAUGCUGGAAUACAGCAUAGAAGGACAUGAGGAUCACCCAUGUAAAGUGUCUCCAAAUAACACCGUG,,,31.1,77
UUGAAUUUAAACAUGAGGAUCACCCAUGUGUCAUAGUUGAUAUAGGAUAUGUUUAUACUUUGAAAGCAGAAGGAUGACGAUACU,18.9,15.2,,
UUGGAUGUUGAGGAUAUGCUGGUGUUUAUUAUAGCAGAAGGCGAUACAUGAGGAUCACCCAUGUUCAUGGCUUU,,,12.8,15.2
CUACCUUAUGAGAAGGCGAUCAUGAAACAUGAUCGAGGAUAUCAUGUAAACAUGAGGAUCACCCAUGUAUGGGUAUUAUGGUAC,98.5,27.3,,
AGACUGAAGCAAGGAUAUUGUAAGGUUAUCGUACAAGAAGGUGCUGUUUAUGUCUCUUAACAUGAGGAUCACCCAUGUUUUGAA,18.4,18.1,,
CGAUAGUGUAGUUAUCCGUAGCGAACAUGAGGAUCACCCAUGUAGGAUAUGUUACUAAACUAGUAACAGAAGGGCGUGAGUCUU,,,30.2,30.6
GGGCCGAAAGGCCCGCGGGCCCGGCAGGAUAUACAUGAGGAUCACCCAUGUCCGGCGAAAGCCGGGUAGAAGGGCCGGGCCCGC,,,4.98,5.29
AGUCGGCGAGGAUAUACAUGAGGAUCACCCAUGUGAUAGAGUGCACGCGUACGUGUACGUAGAAGGCGCUGACA,,,11.9,37.7
AAGCGAGGGACAGGAUAUGCGGCGAAACUCGCCGCAGAAGGGUCGACAUGAGGAUCACCCAUGUCCUUACGCUCCAAGUAAAGG,216,436,,
CUAGAUAUGUAAGGAUAUAUAGUGGAAUACACUAUAGAAGGUAUGUGAGAACAUGAGGAUCACCCAUGUCAUUGGAUAUCUAGA,33.7,37.6,,
AAUCCACAUGAGGAUCACCCAUGUCAGGAUAUCGCGCGCGCGUUUUCGGUCUUGCGCGCGAGAAGGGACGGCUG,,,26.2,46
AGGUGACAUGAGGAUCACCCAUGUCAGGAUAUAUACACUGGCGACGUGACGUCGGCAGAUAGAAGGGACAAAGU,,,17.2,20
AAAAAGUCAGGAUAUGCUUAUAAUAAGAAAAUUAGAGAUAUGCAGAAGGGACAUGAGGAUCACCCAUGUAAAAA,,,35.3,37.8
CGGAUGUGAGGAUAUACAUGAGGAUCACCCAUGUGAGCCAGCUAGCUGACUGGCUCAUGUAGAAGGCACGUCUG,,,50.3,120
AAUUUUGCAGGAUAUGCGCAGCGUUUAGCCACACUAUGGAAACAUGAGGAUCACCCAUGUAGAAGGGCAGAGAU,,,26.4,20.8
